Data as given in ChEMBL document CHEMBL1139369, “Discovery and structure-activity relationship of P1-P3 ketoamide derived macrocyclic inhibitors of hepatitis C virus NS3 protease” (J Med Chem, 2009).
The source made the active and inactive calls. The calls are words filed in the database; no cut-off is given here.

Key:
[1] = test system: Hepatitis C virus; test: Antiviral activity against HCV by genotype 1 replicon based cellular assay; format: functional, Hepacivirus hominis
[2] = Binding affinity to HCV NS3 protease; design: species or system Hepacivirus hominis
[3] = Ratio of Ki for human neutrophil elastase to Ki for HCV NS3 protease
Summary of the method: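 Selectivity index: Ki* against human neutrophil elastase divided by Ki* against HCV NS3 protease, both from enzyme binding measurements.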

[4] = (§1) AUC (0 to 6 hrs) in rat at 10 mg/kg, po; format: ADME, organism-based, Plasma; design: time < 6 hr, dose 10 mg/kg, route oral; conditions: plasma
Summary of the method: (§2)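 Rapid rat assay: oral dosing at 10 mg/kg in 0.4% HPMC. Blood drawn periodically and pooled; plasma AUC calculated over 0–6 h.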

[5] = test system: Rattus norvegicus; test: as §1; format: ADME, organism-based, Plasma; design: time < 6 hr, dose 10 mg/kg, route oral; conditions: in vivo, 6 h; summary of the method: as §2
[6] = AUC (0 to 6 hrs) in rat at 5 mg/kg, po; format: ADME, organism-based; design: time < 6 hr, dose 5 mg/kg, route oral; conditions: plasma
Summary of the method: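 Rapid rat plasma-level assay with oral dosing at 5 mg/kg in 0.4% HPMC; plasma exposure expressed as AUC.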

CC(C)(C)OC(=O)[C@@H](NC(=O)N[C@H]1CCCCCCCCCC[C@@H](C(=O)C(N)=O)NC(=O)[C@@H]2[C@H]3[C@@H](CN2C1=O)C3(C)C)C(C)(C)C
EC90 [1]: 400 nM | Ki [2]: 37 nM

CN(C)C(=O)[C@@H](NC(=O)CNC(=O)C(=O)[C@@H]1CCCCCCCCCC[C@H](NC(=O)NC(C)(C)C)C(=O)N2C[C@@H]3[C@H]([C@H]2C(=O)N1)C3(C)C)c1ccccc1
Ratio Ki [3]: 980 | EC90 [1]: 1000 nM | Ki [2]: 6 nM

C=CCNC(=O)C(=O)[C@@H]1CCCCCCCCC[C@H](NC(=O)N[C@H](CN2C(=O)C3CCC(C3)C2=O)C(C)(C)C)C(=O)N2CC3C([C@H]2C(=O)N1)C3(C)C (single isomer, unassigned)
EC90 [1]: 15 nM | Ki [2]: 3 nM | AUC(0-t) at 6 h [4]: 0.31 µM·h

CC(C)(C)NC(=O)N[C@H]1CCCCCCCCCC[C@@H](C(=O)C(N)=O)NC(=O)[C@H]2[C@H]3[C@@H](CN2C1=O)C3(C)C
EC90 [1]: 1000 nM | Ki [2]: 59 nM

CCCNC(=O)C(=O)[C@@H]1CCCCCCCCC[C@H](NC(=O)N[C@H](CN(C)S(=O)(=O)c2cccs2)C(C)(C)C)C(=O)N2CC3C([C@H]2C(=O)N1)C3(C)C (single isomer, unassigned)
Ki [2]: 14 nM

CN(C[C@@H](NC(=O)N[C@H]1CCCCCCCCC[C@@H](C(=O)C(N)=O)NC(=O)[C@@H]2C3C(CN2C1=O)C3(C)C)C(C)(C)C)S(C)(=O)=O (single isomer, unassigned)
EC90 [1]: 250 nM | Ki [2]: 3 nM

C=CCNC(=O)C(=O)[C@@H]1CCCCCCCCC[C@H](NC(=O)N[C@H](CN2C(=O)CN(C)CC2=O)C(C)(C)C)C(=O)N2CC3C([C@H]2C(=O)N1)C3(C)C (single isomer, unassigned)
EC90 [1]: 30 nM | Ki [2]: 4 nM | AUC(0-t) at 6 h [4]: 0.28 µM·h

C=CCNC(=O)C(=O)[C@@H]1CCCCCCCCC[C@H](NC(=O)N[C@H](CN(C)S(=O)(=O)c2cccs2)C(C)(C)C)C(=O)N2CC3C([C@H]2C(=O)N1)C3(C)C (single isomer, unassigned)
Ki [2]: 5 nM | AUC(0-t) at 6 h [4]: 1.26 µM·h

C=CCCCC[C@H](NC(=O)[C@@H]1[C@H]2[C@@H](CN1C(=O)[C@H](CCCCC=C)NC(=O)OC(C)(C)C)C2(C)C)C(=O)C(N)=O
Ki [2]: 250 nM

CN(C[C@@H](NC(=O)N[C@H]1CCCCCCCCC[C@@H](C(=O)C(N)=O)NC(=O)[C@@H]2[C@H]3[C@@H](CN2C1=O)C3(C)C)C(C)(C)C)S(=O)(=O)c1cccs1
EC90 [1]: 70 nM | Ki [2]: 2 nM

C=CCNC(=O)C(=O)[C@@H]1CCCCCCCCC[C@H](NC(=O)N[C@H](C(=O)C2CC2)C2CCCCC2)C(=O)N2C[C@@H]3[C@H]([C@H]2C(=O)N1)C3(C)C
EC90 [1]: 280 nM | Ki [2]: 6 nM | Activity [5]: Not Active

CN(C)C(=O)[C@@H](NC(=O)CNC(=O)C(=O)[C@@H]1CCCC/C=C/CCCC[C@H](NC(=O)OC(C)(C)C)C(=O)N2CC3C([C@H]2C(=O)N1)C3(C)C)c1ccccc1 (single isomer, unassigned)
Ratio Ki [3]: 1400 | EC90 [1]: 300 nM | Ki [2]: 5 nM

CN(C[C@@H](NC(=O)N[C@H]1CCCCCCCCC[C@@H](C(=O)C(=O)NCC2CC2)NC(=O)[C@@H]2C3C(CN2C1=O)C3(C)C)C(C)(C)C)S(=O)(=O)c1cccs1 (single isomer, unassigned)
Ki [2]: 21 nM | AUC(0-t) at 6 h [4]: 0.4 µM·h

C=CCNC(=O)C(=O)[C@@H]1CCCCCCCCC[C@H](NC(=O)N[C@H](CN2C(=O)CC(C)(C)CC2=O)C(C)(C)C)C(=O)N2CC3C([C@H]2C(=O)N1)C3(C)C (single isomer, unassigned)
EC90 [1]: 20 nM | Ki [2]: 2 nM | AUC(0-t) at 6 h [4]: 1.1 µM·h

CC(C)[C@H](NC(=O)N[C@H]1CCCCCCCCC[C@@H](C(=O)C(N)=O)NC(=O)[C@@H]2C3C(CN2C1=O)C3(C)C)C(=O)C1CC1 (single isomer, unassigned)
EC90 [1]: 100 nM | Ki [2]: 11 nM

C=CCNC(=O)C(=O)[C@@H]1CCCCCCCCC[C@H](NC(=O)N[C@H](CN(C)S(=O)(=O)N(C)C)C(C)(C)C)C(=O)N2C[C@@H]3[C@H]([C@H]2C(=O)N1)C3(C)C
EC90 [1]: 60 nM | Ki [2]: 13 nM | AUC(0-t) at 6 h [6]: 1.04 µM·h

CC(C)(C)OC(=O)N[C@H]1CCCCCCCCCC[C@@H](C(=O)C(N)=O)NC(=O)[C@@H]2C3C(CN2C1=O)C3(C)C (single isomer, unassigned)
EC90 [1]: 900 nM | Ki [2]: 59 nM

C=CCNC(=O)C(=O)[C@@H]1CCCCCCCCC[C@H](NC(=O)N[C@H](C(=O)C2CC2)C(C)C)C(=O)N2CC3C([C@H]2C(=O)N1)C3(C)C (single isomer, unassigned)
EC90 [1]: 480 nM | Ki [2]: 20 nM | Activity [5]: Not Active

C=CCNC(=O)C(=O)[C@@H]1CCCCCCCCC[C@H](NC(=O)N[C@H](CN2CCC(C)(C)CC2=O)C(C)(C)C)C(=O)N2C[C@@H]3[C@H]([C@H]2C(=O)N1)C3(C)C
EC90 [1]: 20 nM | Ki [2]: 2 nM | AUC(0-t) at 6 h [4]: 1.5 µM·h

CC1(NC(=O)N[C@H]2CCCCCCCCCC[C@@H](C(=O)C(N)=O)NC(=O)[C@@H]3C4C(CN3C2=O)C4(C)C)CCCCC1 (single isomer, unassigned)
EC90 [1]: 400 nM | Ki [2]: 36 nM

CN(C)C(=O)[C@@H](NC(=O)CNC(=O)C(=O)[C@@H]1CCCCCCCCCC[C@H](NC(=O)OC(C)(C)C)C(=O)N2CC3C([C@H]2C(=O)N1)C3(C)C)c1ccccc1 (single isomer, unassigned)
Ratio Ki [3]: 780 | EC90 [1]: 600 nM | Ki [2]: 6 nM

CC(C)(C)NC(=O)N[C@H](C(=O)N1CC2C([C@H]1C(=O)NC(CC1CCC1)C(=O)C(N)=O)C2(C)C)C(C)(C)C (single isomer, unassigned) [BOCEPREVIR]
Ratio Ki [3]: 2200 | EC90 [1]: 350 nM | Ki [2]: 14 nM

CC1(C)C2CN3C(=O)[C@@H](NC(=O)N[C@H](C(=O)C4CC4)C4CCCCC4)CCCCCCCCC[C@@H](C(=O)C(N)=O)NC(=O)[C@@H]3C21 (single isomer, unassigned)
EC90 [1]: 180 nM | Ki [2]: 11 nM

CC(C)(C)OC(=O)N[C@H]1CCCCCCCCCC[C@@H](C(=O)C(=O)NCC(=O)NCc2ccccc2)NC(=O)[C@@H]2[C@H]3[C@@H](CN2C1=O)C3(C)C
EC90 [1]: 2000 nM | Ki [2]: 89 nM

C=CCNC(=O)C(=O)[C@@H]1CCCCCCCCC[C@H](NC(=O)N[C@H](CN2Cc3sccc3S2(=O)=O)C(C)(C)C)C(=O)N2C[C@@H]3[C@H]([C@H]2C(=O)N1)C3(C)C
EC90 [1]: 150 nM | Ki [2]: 7 nM | AUC(0-t) at 6 h [4]: 0.84 µM·h

C=CCNC(=O)C(=O)[C@@H]1CCCCCCCCC[C@H](NC(=O)N[C@H](CN(C)S(=O)(=O)c2ccccn2)C(C)(C)C)C(=O)N2CC3C([C@H]2C(=O)N1)C3(C)C (single isomer, unassigned)
EC90 [1]: 90 nM | Ki [2]: 7 nM | AUC(0-t) at 6 h [4]: 0.84 µM·h

CC(C)(C)NC(=O)C(=O)[C@@H]1CCCCCCCCCC[C@H](NC(=O)OC(C)(C)C)C(=O)N2CC3C([C@H]2C(=O)N1)C3(C)C (single isomer, unassigned)
Activity ([1]; Hepacivirus hominis): inactive | Ki [2]: 6000 nM

C=CCNC(=O)C(=O)[C@@H]1CCCCCCCCC[C@H](NC(=O)N[C@H](CN(C)S(C)(=O)=O)C(C)(C)C)C(=O)N2C[C@@H]3[C@H]([C@H]2C(=O)N1)C3(C)C
EC90 [1]: 55 nM | Ki [2]: 3 nM | AUC(0-t) at 6 h [4]: 0.36 µM·h

CCNC(=O)C(=O)[C@@H]1CCCCCCCCC[C@H](NC(=O)N[C@H](CN(C)S(=O)(=O)c2cccs2)C(C)(C)C)C(=O)N2CC3C([C@H]2C(=O)N1)C3(C)C (single isomer, unassigned)
Ki [2]: 10 nM

C=CCNC(=O)C(=O)[C@@H]1CCCCCCCCC[C@H](NC(=O)N[C@H](CN2C(=O)c3ccccc3C2=O)C(C)(C)C)C(=O)N2CC3C([C@H]2C(=O)N1)C3(C)C (single isomer, unassigned)
EC90 [1]: 100 nM | Ki [2]: 16 nM | AUC(0-t) at 6 h [4]: 1.2 µM·h
